Only some compounds are listed: those with a hit (about 1.9% of all), similar ones and a draw of the others.
Runt-CBFb FRET – inhibitors of human RUNX1 Runt domain binding to CBFb | Q01196+Q13951 | Cerulean-Runt/Venus-CBFb FRET ratio 530/480, 1 h | inhibition, % at 20 µM | 0.46% of 220,000 active | AID 1496;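 active = inhibition over about 50% at 20 µM in the single-dose screen, limit read from the data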
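test system = Cerulean-tagged RUNX1 Runt domain (FRET donor) fusion protein | reagent = Venus-CBFb binding partner, 100 nM | incubation = protein complex preformed 1 h, compound exposure 1 h, room temperature, dark | detection = FRET fluorescence | read-out basis = loss of energy transfer signal | controls = 5 µM unlabeled CBFb as full-inhibition high control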
RanGTP-Imp inh – inhibitors of RanGTP-importin-beta interaction, primary screen, biochemical, FRET, CFP-Ran, YFP-importin-beta, homogeneous | cell-free CFP-Ran/YFP-importin-beta FRET ratio | inhibition, % (concentration not given with the values) | 1.1% of 300,000 active | AID 2216;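 active = more than half of the replicate wells show a fall in the fluorescence ratio signal beyond about 16%, limit read from the data, passing the limit was not always enough; inconclusive = exactly half of the replicate wells pass the set limit; inactive = fewer than half of replicates pass the limit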
CaV13 FRET inh – Primary screen for inhibitors of IQ motif and Ca2+-dependent inactivation inhibitor domain binding in CACNA1D, Förster resonance energy transfer in living cells, …. HEK cells, CFP/YFP FRET ICDI-IQ, plate reader, 10 min; percent FRET-ratio fall versus neutral wells. 0.098% of 340,000 active. inhibition, % at 12.3 µM;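 active = mean replicate inhibition of at least 30% and at least 1% of replicates passing that level; inconclusive = only one of the two criteria is met; inactive = neither criterion is met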
HDAC3 inhib – inhibitors of human histone deacetylase 3; inhibition, % at 8.3 µM; recombinant HDAC3, fluorogenic peptide/trypsin coupled, fluorescence; AID 2718; 0.15% of 320,000 active; O15379; in the data active = inhibition above about 26%, passing the limit was not always enough; inconclusive = no clear call, values can overlap the other calls
Target sequence (O15379 whole entry, looked up): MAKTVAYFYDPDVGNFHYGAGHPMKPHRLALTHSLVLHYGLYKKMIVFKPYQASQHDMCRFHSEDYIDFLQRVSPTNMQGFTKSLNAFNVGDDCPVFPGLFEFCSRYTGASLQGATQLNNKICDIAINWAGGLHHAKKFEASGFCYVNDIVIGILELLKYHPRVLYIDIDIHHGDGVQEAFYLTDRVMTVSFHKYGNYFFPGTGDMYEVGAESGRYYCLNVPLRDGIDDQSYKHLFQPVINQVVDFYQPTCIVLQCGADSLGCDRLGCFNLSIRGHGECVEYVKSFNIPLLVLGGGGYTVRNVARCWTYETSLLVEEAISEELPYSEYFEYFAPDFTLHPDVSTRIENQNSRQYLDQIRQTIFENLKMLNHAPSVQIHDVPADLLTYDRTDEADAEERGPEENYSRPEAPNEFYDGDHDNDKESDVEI
Runt-SMMHC FRET – blocks binding of human RUNX1 Runt domain to CBFb-SMMHC; inhibition, % at 20 µM; Cerulean-Runt/Venus-CBFb-SMMHC FRET ratio 530/480, 1 h; Q01196+Q13951; 0.74% of 220,000 active; AID 1434;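 active = mean inhibition across duplicate retests at 20 µM reaching about 50%, limit read from the data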;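 also: inhibitors lower the FRET ratio by blocking Runt binding to CBFb-SMMHC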
LANA-H2B inh – blocks KSHV LANA binding to histone H2A/H2B | Q9QR71 | cell-free LANA-H2A/H2B peptide, fluorescence polarization | inhibition, % (no concentration beside the values) | 0.6% of 320,000 active; in the data active = inhibition mostly above about 10%, no sharp cut-off; inactive = mostly below about 6.7%
Hits are given with their value; . = inactive; ? = inconclusive; / = no result shown; + = active, no number.

SMILES	Runt-CBFb FRET	RanGTP-Imp inh	CaV13 FRET inh	HDAC3 inhib	Runt-SMMHC FRET	LANA-H2B inh
COc1ccc(-n2c(O)c(C=Nc3ccccc3)c3ccccc3c2=O)cc1OC	.	.	.	.	.	.
Cc1nn(C)c(C)c1N1C(=O)c2cccc3c(N)ccc(c23)C1=O	.	/	.	.	.	132.9
COC(=O)c1sc2nc(C)cc(C)c2c1N	.	.	.	.	.	.
COc1ccc(C(=O)NCCNc2nc3c(C)cccc3cc2C#N)cc1OC	/	40	.	.	/	.
CC(C)NC(=O)c1nn2c(C(F)(F)F)cc(-c3ccco3)nc2c1Cl	/	?	.	.	/	43
Brc1ccc(-c2ccc(/C=N/Nc3nc4ccccc4[nH]3)o2)cc1	.	64	.	.	.	.
CCOc1ccc(C=NCC(O)c2ccccc2)cc1 (stereo not given)	/	.	.	.	/	.
CCCN1CCc2c(sc(NC(=O)CCS(=O)(=O)c3ccccc3)c2C(N)=O)C1	/	152.6	/	.	/	.
CN1C(=O)c2ccc(NC(=O)C3CC3)cc2C1=O	/	.	/	.	/	.
COc1ccc(C(C(=O)NC(C)(C)C)N(CCC(C)C)C(=O)CCC(=O)Nc2cc(C)on2)cc1 (stereo not given)	/	?	.	.	/	18.8
COc1cccc2c1C(=O)c1c(O)c3c(c(O)c1C2=O)C[C@@](O)(C(=O)CO)C[C@@H]3OC1CC(N)C(O)C(C)O1 (stereo not given in full)	/	/	.	/	/	/
O=C(O)[C@H](Cc1ccccc1)NC(=O)N1CCN(c2ccccc2)CC1	.	.	.	.	.	.
O=C(Nc1ccc2cn[nH]c2c1)c1c(Cl)cccc1Cl	.	.	.	.	.	.
COC(=O)c1ccc2cc(C)cc(C)c2n1	/	/	.	/	/	/
CC1Cc2cc(S(=O)(=O)NCCC(=O)NCc3ccc(F)cc3)ccc2N1C(=O)C1CC1 (stereo not given)	/	.	.	.	/	.
Cc1cccc(/C=N/c2sc3c(c2C(=O)OC(C)(C)C)CCN(C)C3)c1O	.	?	.	.	.	.
CCOC(=O)/C(C#N)=C/c1c(N2CCN(C)CC2)nc2ccccn2c1=O	/	100.8	.	.	/	.
C#CCOc1ccc(C2C3=C(CCCC3=O)N(CC(=O)O)C3=C2C(=O)CCC3)cc1Br	/	117	.	.	/	.
CN1CCN(C(=O)CCN2C(=O)/C(=C/c3ccc(F)cc3)SC2=S)CC1	/	.	.	.	/	12
COc1ccc2c(c1)c1nc3ccccc3nc1n2Cc1ccc(OC)c(OC)c1	.	.	.	.	.	.
CN(C)CC/C=C1/c2ccccc2CS(=O)(=O)c2ccccc21	/	.	.	.	/	.
Cc1ccc2sc3ccc(NC(=O)c4ccccc4Cl)cc3c(=O)c2c1	.	114	.	.	101	.
CCOc1ccc(NC(=O)N(c2ccccc2)c2ccccc2)cc1	/	.	.	.	/	.
C=CCC[C@H](Cc1ccc(F)cc1)C(=O)OC[C@H](Cc1c[nH]c2ccccc12)NC(=O)[C@H](CC=C)CC(=O)N(CCO)Cc1ccccc1	/	/	.	47	/	.
CCOC(=O)/C(C#N)=C/c1c(N2CCCCCC2)nc2ccccn2c1=O	/	.	.	.	/	.
SMILES	Runt-CBFb FRET	RanGTP-Imp inh	CaV13 FRET inh	HDAC3 inhib	Runt-SMMHC FRET	LANA-H2B inh
CCOCCCn1c(=NC(=O)c2ccco2)c(C(=O)OCC)cc2c(=O)n3cccc(C)c3nc21	.	152.2	.	.	81.0	.
CCOC(=O)C1=C(CSc2nc(C)ccc2C#N)OC(N)=C(C#N)C1c1cccc(OC)c1OC (stereo not given)	.	18.5	.	.	.	.
CCCCn1nc(NC(=O)CC(C)C)c2cc3cc(OC)ccc3nc21	/	84	.	.	/	.
CCN1CCN(c2ccc(N=Cc3ccc(O)cc3O)cc2)CC1	.	.	.	.	.	.
N/C(CSc1ccccn1)=N\OCc1c(Cl)cccc1Cl	.	.	.	.	.	.
CCNC(=O)N1C(CC(=O)OCC)C(=O)NC2CCCCC21 (stereo not given)	.	.	.	.	.	.
Cc1ccc(C2C3=C(CC(C)(C)CC3=O)N(CCN3CCOCC3)C3=C2C(=O)CC(C)(C)C3)cc1	.	125	/	.	79	.
Cc1cccc(NC(=O)CN2C(=O)N/C(=C/c3ccc(C)o3)C2=O)c1	.	.	.	.	.	/
COc1ccc(-c2noc(CCC(=O)N3CCN(c4ccc(Br)cc4)CC3)n2)cc1	/	/	.	/	/	/
O=C(COc1ccccc1)NCC(=O)N1CCCCCC1	/	/	.	.	/	50
C=CC[C@]12C[C@@]3(O[C@H](C4CCCCC4)N=C3C[C@H](c3ccc(OC)cc3)[C@H]1C)N(Cc1ccncc1)C2=O	/	/	.	/	/	/
O=C1/C(=C/N(C(=O)c2ccco2)c2ccc(Cl)cc2)Sc2ccccc21	.	.	/	.	74.9	.
Cc1cccn2c(=O)c3cc(C(=O)NC4CCCC4)c(=N)n(CC4CCCO4)c3nc12 (stereo not given)	/	192	.	.	/	.
Nc1c(S(=O)(=O)c2cccc(Cl)c2)c2nc3ccccc3nc2n1CCN1CCOCC1	.	.	.	.	.	.
Cc1cccc(NC(=S)N(Cc2ccco2)C(C)c2cccs2)c1 (stereo not given)	.	.	.	.	.	.
S=C(NCc1ccccc1)N/N=C/c1cccs1	/	?	.	.	/	13
Cc1cccn2c(=O)c(/C=C(\C#N)C(=O)NCc3ccco3)c(N3CCC(C(N)=O)CC3)nc12	71.3	.	.	.	/	.
CC(=O)Oc1ccc2cc(-c3ccccc3)c(=O)oc2c1	.	81	.	.	81	.
CCCCn1nc(NC(=O)c2cccs2)c2cc3cc(OC)ccc3nc21	67.0	128.7	54.2	.	77.6	.
COc1cccc(-n2c(C)cc(/C=C3\C(=N)N4N=C(CC(=O)N5CCOCC5)SC4=NC3=O)c2C)c1	/	16.1	.	.	/	.
CC(=O)c1cc2c(cc1N/C(=N/S(=O)(=O)c1ccc(C)cc1)c1ccccc1)OCO2	.	23.5	.	.	.	.
C=CC[C@H](CC(=O)N(CCO)Cc1ccccc1)C(=O)N[C@H](COC(=O)[C@@H](CC=C)Cc1ccc(F)cc1)Cc1c[nH]c2ccccc12	/	/	.	41	/	.
Cc1ccc(N(C(=O)CCC(=O)Nc2ccccn2)C(C(=O)NC(C)C)c2ccc(F)cc2)cc1 (stereo not given)	/	.	.	.	/	17.9
Cc1cccc(Oc2coc3cc(OC(=O)c4cncc(Br)c4)ccc3c2=O)c1	.	.	/	.	.	3.5
CCOC(=O)c1cc2c(=O)n3ccccc3nc2n(CCCOC)c1=NC(=O)c1ccncc1	64.8	.	152.6	.	92.2	.
COC(=O)Cc1c(C)c2ccc(OCC(C)=O)c(C)c2oc1=O	.	.	.	.	.	.
O=C(Cn1c(=O)n(Cc2ccc(F)cc2)c(=O)c2ccccc21)NCC1CCCO1 (stereo not given)	/	.	.	.	/	.
CN1CCN(c2nc3ccccn3c(=O)c2/C=C(\C#N)S(=O)(=O)c2ccccc2)CC1	.	71.6	99.1	.	.	.

Compound activity from PubChem BioAssay.
